In ChEMBL document CHEMBL3286275, “Identification of 1-{2-[4-chloro-1'-(2,2-dimethylpropyl)-7-hydroxy-1,2-dihydrospiro[indole-3,4'-piperidine]-1-yl]phenyl}-3-{5-chloro-[1,3]thiazolo[5,4-b]pyridin-2-yl}urea, a potent, efficacious and orally bioavailable P2Y(1) antagonist as an antiplatelet agent” (Bioorg Med Chem Lett, 2014):
pIC50: −log10 of the molar value. Converted amounts (≈) assume the structure as drawn. The source made the active and inactive calls. The calls are words filed in the database; no cut-off is given here.

Experiments:
Oryctolagus cuniculus [1] = test: Cardiotoxicity in rabbit assessed as increase in QTc at 10 to 30 mg/kg, iv by surface electrocardiography; format: toxicity, organism-based; parameters: dose 10-30 mg/kg, route intravenous; conditions: in vivo
How it was run: (§1)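 Anesthetized rabbits given IV doses of 3, 10 and 30 mg/kg in increasing order; plasma concentrations measured; PR, QRS and QTc intervals read by surface ECG.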

[2] = Oral bioavailability in dog at 5 mg/kg; format: ADME, organism-based, Canis lupus familiaris; conditions: in vivo
How it was run: (§2)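 Dog and cynomolgus PK used the methanesulfonic acid salt at 0.2 mg/kg IV and 5 mg/kg PO; clearance, Vdss, half-life and oral bioavailability determined.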

P2X purinoceptor 1 = biological target: T1, P2X purinoceptor 1 (Homo sapiens, UniProt P51575); test: Antagonist activity at P2X1 receptor (unknown origin) by FLIPR assay
T1 sequence (P51575 whole entry): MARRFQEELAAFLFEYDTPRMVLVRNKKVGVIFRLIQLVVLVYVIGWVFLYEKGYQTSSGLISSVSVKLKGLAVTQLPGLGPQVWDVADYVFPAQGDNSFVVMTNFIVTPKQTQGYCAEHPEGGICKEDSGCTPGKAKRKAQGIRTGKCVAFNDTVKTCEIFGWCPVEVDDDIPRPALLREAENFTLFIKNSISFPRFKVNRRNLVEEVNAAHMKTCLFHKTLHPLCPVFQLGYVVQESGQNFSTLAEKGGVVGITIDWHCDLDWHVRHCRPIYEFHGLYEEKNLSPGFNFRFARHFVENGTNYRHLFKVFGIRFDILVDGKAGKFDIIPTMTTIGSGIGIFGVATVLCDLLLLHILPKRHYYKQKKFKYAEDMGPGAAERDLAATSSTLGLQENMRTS

P2Y purinoceptor 2 = P2Y purinoceptor 2 (Homo sapiens, UniProt P41231); test: Antagonist activity at P2Y2 receptor (unknown origin)
Sequence of P2Y purinoceptor 2 (P41231 whole entry): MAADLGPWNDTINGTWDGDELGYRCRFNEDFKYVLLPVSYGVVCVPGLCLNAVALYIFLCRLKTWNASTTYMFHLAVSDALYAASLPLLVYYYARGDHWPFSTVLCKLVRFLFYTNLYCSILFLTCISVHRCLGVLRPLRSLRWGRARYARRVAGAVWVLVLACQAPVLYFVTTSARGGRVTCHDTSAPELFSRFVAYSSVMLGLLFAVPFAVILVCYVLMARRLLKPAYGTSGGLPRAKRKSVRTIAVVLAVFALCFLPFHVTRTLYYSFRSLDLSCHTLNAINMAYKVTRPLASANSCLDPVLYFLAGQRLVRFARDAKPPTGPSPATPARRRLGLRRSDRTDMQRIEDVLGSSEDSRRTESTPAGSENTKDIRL

Rattus norvegicus [3] = test: Antithrombotic activity in po dosed pentobarbital anesthetized rat assessed as reduction in FeCl2-induced thrombus weight administered 1 hr prior to FeCl2 challenge
[4] = Clearance in dog at 0.2 mg/kg, iv and 5 mg/kg, po; format: ADME, organism-based, Canis lupus familiaris; conditions: in vivo; how it was run: as §2
Oryctolagus cuniculus [5] = test: Cardiotoxicity in rabbit assessed as PR interval at 3 to 30 mg/kg, iv by surface electrocardiography; format: toxicity, organism-based; parameters: dose 3-30 mg/kg, route intravenous; conditions: in vivo; how it was run: as §1
Blood [6] = test: Drug uptake in rat blood at 3 mg/kg, po; format: ADME, organism-based; parameters: dose 3 mg/kg, route oral; conditions: in vivo, read-out: Drug uptake
[7] = Half life in cynomolgus monkey at 0.2 mg/kg, iv and 5 mg/kg, po; format: ADME, organism-based, Macaca fascicularis; conditions: in vivo; how it was run: as §2
Rattus norvegicus [8] = test: Ex vivo inhibition of platelet aggregation in po dosed pentobarbital anesthetized rat administered 1 hr prior to FeCl2 challenge; format: functional
How it was run: (§3)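 Pentobarbital-anesthetized rats; vehicle (1 ml/kg of 10% N,N-dimethylacetamide/90% dextrose 5% water) or 0.3, 1, 3, 10 mg/kg by oral gavage 1 h before FeCl2-induced carotid thrombosis or cuticle/mesenteric bleeding time. End points were thrombus weight and blood flow. Blood was drawn at the end of the thrombosis protocol for ex vivo aggregation. ID50 values derived; SEM reported.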

Rattus norvegicus [9] = test: Toxicity in rat assessed as prolongation of cuticle bleeding time at 10 mg/kg, po relative to control; format: organism-based; parameters: dose 10 mg/kg, route oral; conditions: in vivo
How it was run: (§4)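 Pentobarbital-anesthetized rats dosed by oral gavage 1 h before bleeding-time induction. Vehicle was 1 ml/kg of 10% N,N-dimethylacetamide/90% dextrose 5% water, and compound was given at 0.3, 1, 3 and 10 mg/kg. Cuticle and mesenteric bleeding times were measured and expressed as fold prolongation relative to vehicle. Group sizes were indicated per group.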

Rattus norvegicus [10] = test: Toxicity in rat assessed as prolongation of mesentric bleeding time at 10 mg/kg, po relative to control; format: organism-based; parameters: dose 10 mg/kg, route oral; conditions: in vivo; how it was run: as §4
P2Y purinoceptor 12 = P2Y purinoceptor 12 (Homo sapiens, UniProt Q9H244); test: Antagonist activity at P2Y12 receptor (unknown origin)
Sequence of P2Y purinoceptor 12 (Q9H244 whole entry): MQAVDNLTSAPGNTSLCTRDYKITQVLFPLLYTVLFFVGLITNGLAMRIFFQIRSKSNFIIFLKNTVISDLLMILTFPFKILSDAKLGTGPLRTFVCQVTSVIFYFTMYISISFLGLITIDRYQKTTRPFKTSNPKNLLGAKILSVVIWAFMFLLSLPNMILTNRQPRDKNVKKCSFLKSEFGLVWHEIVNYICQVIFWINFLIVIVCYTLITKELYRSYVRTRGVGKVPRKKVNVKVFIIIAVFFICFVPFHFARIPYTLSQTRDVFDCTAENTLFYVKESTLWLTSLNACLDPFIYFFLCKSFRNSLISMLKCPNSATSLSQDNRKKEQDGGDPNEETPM

[11] = Aqueous solubility of the compound at pH 3.9; format: physicochemical; conditions: aqueous medium, read-out: Activity
How it was run: (§5)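 Aqueous solubility taken on crystalline material: free base at pH 6.5, mono-methanesulfonic acid salt at pH 3.9.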

[12] = Half life in dog at 0.2 mg/kg, iv and 5 mg/kg, po; format: ADME, organism-based, Canis lupus familiaris; conditions: in vivo; how it was run: as §2
[13] = Plasma protein binding in rat; format: ADME, cell-free; conditions: read-out: PPB (converted)
Rattus norvegicus [14] = test: Antithrombotic activity in po dosed pentobarbital anesthetized rat assessed as maintainance of blood flow administered 1 hr prior to FeCl2 challenge; format: functional, organism-based; how it was run: as §3
Blood [15] = test: Drug uptake in rat blood at 1 mg/kg, po; format: ADME, organism-based; parameters: dose 1 mg/kg, route oral; conditions: in vivo, read-out: Drug uptake
Blood [16] = test: Drug uptake in rat blood at 10 mg/kg, po; format: ADME, organism-based; parameters: dose 10 mg/kg, route oral; conditions: in vivo, read-out: Drug uptake
hERG (KCNH2) = hERG (KCNH2) (Homo sapiens, UniProt Q12809); test: Inhibition of human ERG channel at 1 uM by patch clamp technique
Sequence of hERG (KCNH2) (Q12809 whole entry): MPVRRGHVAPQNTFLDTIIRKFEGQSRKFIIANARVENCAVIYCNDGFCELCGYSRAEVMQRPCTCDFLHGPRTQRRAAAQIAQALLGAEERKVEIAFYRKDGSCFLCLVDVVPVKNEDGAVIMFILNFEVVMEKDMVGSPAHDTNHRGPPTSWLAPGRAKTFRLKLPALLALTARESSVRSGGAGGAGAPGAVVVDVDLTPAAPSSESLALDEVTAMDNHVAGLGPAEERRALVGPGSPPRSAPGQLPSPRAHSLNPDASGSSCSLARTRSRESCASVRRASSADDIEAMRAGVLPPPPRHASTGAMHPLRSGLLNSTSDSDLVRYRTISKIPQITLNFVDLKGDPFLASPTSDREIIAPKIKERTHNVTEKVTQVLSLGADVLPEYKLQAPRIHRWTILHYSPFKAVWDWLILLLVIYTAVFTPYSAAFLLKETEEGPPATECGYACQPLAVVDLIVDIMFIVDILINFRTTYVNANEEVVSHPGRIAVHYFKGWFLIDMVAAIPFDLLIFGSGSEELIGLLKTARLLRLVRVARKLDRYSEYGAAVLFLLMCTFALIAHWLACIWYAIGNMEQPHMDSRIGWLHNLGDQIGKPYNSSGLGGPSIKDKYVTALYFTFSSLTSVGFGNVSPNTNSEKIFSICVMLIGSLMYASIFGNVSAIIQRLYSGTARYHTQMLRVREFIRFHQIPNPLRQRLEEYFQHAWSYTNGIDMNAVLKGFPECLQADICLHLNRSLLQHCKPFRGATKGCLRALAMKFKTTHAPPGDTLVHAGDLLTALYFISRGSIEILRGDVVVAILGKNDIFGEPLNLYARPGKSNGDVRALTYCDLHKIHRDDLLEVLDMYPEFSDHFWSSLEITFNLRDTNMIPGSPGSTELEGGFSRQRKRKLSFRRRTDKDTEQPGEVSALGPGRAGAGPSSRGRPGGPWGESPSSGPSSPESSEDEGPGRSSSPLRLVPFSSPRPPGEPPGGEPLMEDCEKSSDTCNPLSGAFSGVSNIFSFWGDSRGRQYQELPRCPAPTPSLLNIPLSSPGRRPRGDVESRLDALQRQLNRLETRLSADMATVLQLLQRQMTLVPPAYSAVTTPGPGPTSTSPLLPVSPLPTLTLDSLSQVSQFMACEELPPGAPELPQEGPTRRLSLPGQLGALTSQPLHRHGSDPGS
How it was run: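 hERG current measured in vitro by patch clamp at 1 µM.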

[17] = Aqueous solubility of the compound at pH 6.5; format: physicochemical; conditions: aqueous medium; how it was run: as §5
Liver microsome [18] = test: Metabolic stability in human liver microsomes assessed as compound remaining; format: ADME
How it was run: (§6)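 Liver microsome stability: percent of compound remaining after incubation with […] (3 µM microsomes in some cases).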

[19] = Plasma protein binding in rabbit; format: ADME, cell-free, Oryctolagus cuniculus; conditions: read-out: PPB (converted)
Plasma [20] = test: Plasma concentration in rabbit at 10 mg/kg, iv; format: ADME, organism-based, Oryctolagus cuniculus; parameters: dose 10 mg/kg, route intravenous; conditions: in vivo; how it was run: as §1
Blood [21] = test: Drug uptake in rat blood at 0.3 mg/kg, po; format: ADME, organism-based; parameters: dose 0.3 mg/kg, route oral; conditions: in vivo, read-out: Drug uptake
P2Y purinoceptor 1 = P2Y purinoceptor 1 (Homo sapiens, UniProt P47900); test: Antagonist activity at P2Y1 receptor in human platelets by FLIPR assay in presence of 2-methylthio-ADP
Sequence of P2Y purinoceptor 1 (P47900 whole entry): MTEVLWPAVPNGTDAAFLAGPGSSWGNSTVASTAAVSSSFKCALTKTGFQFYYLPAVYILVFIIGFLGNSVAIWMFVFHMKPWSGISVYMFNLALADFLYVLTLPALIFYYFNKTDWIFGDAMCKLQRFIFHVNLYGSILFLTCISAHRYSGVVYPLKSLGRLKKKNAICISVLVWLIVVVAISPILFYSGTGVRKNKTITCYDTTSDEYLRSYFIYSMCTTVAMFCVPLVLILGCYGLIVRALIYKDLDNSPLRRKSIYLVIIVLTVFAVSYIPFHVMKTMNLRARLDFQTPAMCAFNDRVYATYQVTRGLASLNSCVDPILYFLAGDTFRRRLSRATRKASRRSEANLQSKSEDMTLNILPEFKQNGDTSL
How it was run: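 Washed human platelets with endogenous P2Y1; calcium signalling read by FLIPR with reduced protein (~0.1% BSA); agonist 2-methylthio-ADP at 1 µM; IC50 given as mean ± SD.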

[22] = Oral bioavailability in cynomolgus monkey at 5 mg/kg; format: ADME, organism-based, Macaca fascicularis; conditions: in vivo; how it was run: as §2
Rattus norvegicus [23] = test: Toxicity in po dosed pentobarbital anesthetized rat assessed as prolongation of bleeding time measured after 1 hr; format: organism-based; conditions: in vivo; how it was run: as §3
Rattus norvegicus [24] = test: Antiplatelet activity in pentobarbital anesthetized rat assessed as reduction in platelet aggregation at 10 mg/kg, po; format: functional; parameters: scale not given: the % may be the effect or the level left; how it was run: as §3
Platelet = test: Inhibition of ADP-induced platelet aggregation in platelet-rich human plasma; format: functional
How it was run: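 Human platelet-rich plasma; aggregation triggered by 10 µM ADP; IC50 determined.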

[25] = Plasma protein binding in human; format: ADME, cell-free; conditions: read-out: PPB (converted)
Rattus norvegicus [26] = test: Antithrombotic activity in pentobarbital anesthetized rat assessed as reduction in FeCl2-induced thrombus weight at 10 mg/kg, po administered 1 hr prior to FeCl2 challenge; format: functional; parameters: scale not given: the % may be the effect or the level left; how it was run: as §3
[27] = Clearance in cynomolgus monkey at 0.2 mg/kg, iv and 5 mg/kg, po; format: ADME, organism-based, Macaca fascicularis; conditions: in vivo; how it was run: as §2
Plasma [28] = test: Plasma concentration in rabbit at 3 mg/kg, iv; format: ADME, organism-based, Oryctolagus cuniculus; parameters: dose 3 mg/kg, route intravenous; conditions: in vivo; how it was run: as §1
Liver microsome [29] = test: Metabolic stability in rat liver microsomes assessed as compound remaining; format: ADME; how it was run: as §6
Rattus norvegicus [30] = test: Antithrombotic activity in pentobarbital anesthetized rat assessed as preservation of blood flow at 10 mg/kg, po administered 1 hr prior to FeCl2 challenge; format: functional, organism-based; parameters: dose 10 mg/kg; how it was run: as §3
Plasma [31] = test: Plasma concentration in rabbit at 30 mg/kg, iv; format: ADME, organism-based, Oryctolagus cuniculus; parameters: dose 30 mg/kg, route intravenous; conditions: in vivo; how it was run: as §1
Oryctolagus cuniculus [32] = test: Cardiotoxicity in rabbit assessed as QRS interval at 3 to 30 mg/kg, iv by surface electrocardiography; format: toxicity, organism-based; parameters: dose 3-30 mg/kg, route intravenous; conditions: in vivo; how it was run: as §1
[33] = Volume of distribution at steady state in cynomolgus monkey at 0.2 mg/kg, iv and 5 mg/kg, po; format: ADME, organism-based, Macaca fascicularis; conditions: in vivo, read-out: Vdss; how it was run: as §2
[34] = Volume of distribution at steady state in dog at 0.2 mg/kg, iv and 5 mg/kg, po; format: ADME, organism-based, Canis lupus familiaris; conditions: in vivo, read-out: Vdss; how it was run: as §2

CC(C)(C)CN1CCC2(CC1)CN(c1ccccc1NC(=O)Nc1nc3ccc(Cl)nc3s1)c1c(O)ccc(Cl)c12
Activity (Oryctolagus cuniculus [1]): Non-toxic
bioavailability [2]: 27%
pIC50 (P2X purinoceptor 1): 6.74
pIC50 (P2Y purinoceptor 2): < 5.00
pIC50 (Rattus norvegicus [3]): 6.89
ED50 (Rattus norvegicus [3]; po, read-out: ID50): 7.3 mg/kg
clearance [4]: 4 mL/min/kg
Activity (Oryctolagus cuniculus [5]): Non-toxic
concentration (Blood [6]): 81 nM
half-life [7]: 8.2 h
Activity (Rattus norvegicus [8]): Dose-dependent effect
ED50 (Rattus norvegicus [8]; read-out: ID50 (the source's name)): 6.6 mg/kg
fold change (FC) (Rattus norvegicus [9]): 2.5
fold change (FC) (Rattus norvegicus [10]): 2.2
pIC50 (P2Y purinoceptor 12): < 5.00
solubility [11]: 680 µg/mL (≈ 1110 µM)
half-life [12]: 9.4 h
fraction unbound [13]: 0.002
Activity (Rattus norvegicus [14]): Dose-dependent effect
concentration (Blood [15]): 39 nM
concentration (Blood [16]): 240 nM
inhibition at 1 µM (hERG (KCNH2)): 96%
solubility [17]: < 1 µg/mL
Stability (Liver microsome [18]): 94%
fraction unbound [19]: 0.007
concentration (Plasma [20]): 62000 nM
concentration (Blood [21]): 7 nM
pIC50 (P2Y purinoceptor 1): 9.92
bioavailability [22]: 22%
Activity (Rattus norvegicus [23]): Dose-dependent effect
Activity (Rattus norvegicus [24]): 74%
pIC50 (Platelet): 6.89
fraction unbound [25]: 0.007
Activity (Rattus norvegicus [26]): 66%
clearance [27]: 7.7 mL/min/kg
concentration (Plasma [28]): 24000 nM
Stability (Liver microsome [29]): 93%
Activity (Rattus norvegicus [30]): Active
concentration (Plasma [31]): 158000 nM
Activity (Oryctolagus cuniculus [32]): Non-toxic
Vd [33]: 3.3 L/kg
Vd [34]: 2.5 L/kg

CC(C)(C)CN1CCC2(CC1)CN(c1ccccc1NC(=O)Nc1ccc(OC(F)(F)F)cc1)c1cc(O)ccc12
pIC50 (P2Y purinoceptor 1): 8.34

CC(C)(C)CN1CCC2(CC1)CN(c1ccccc1NC(=O)Nc1ccc(OC(F)(F)F)cc1)c1c(O)ccc(Cl)c12
Stability (Liver microsome [18]): 79%
pIC50 (P2Y purinoceptor 1): 10.40
pIC50 (Platelet): 6.35
Stability (Liver microsome [29]): 88%

CC(C)(C)CN1CCC2(CC1)CN(c1ccccc1NC(=O)Nc1ccc(OC(F)(F)F)cc1)c1c(O)ccc(F)c12
Stability (Liver microsome [18]): 78%
pIC50 (P2Y purinoceptor 1): 9.43
pIC50 (Platelet): 6.04
Stability (Liver microsome [29]): 70%
